Activity calls are given as the source filed them. No cut-off for these calls is given here.
Experiments:
P2X purinoceptor 3 = molecular target: T1, P2X purinoceptor 3 (Rattus norvegicus, UniProt P49654); assay: Inhibition of inward ion current elicited by ATP was determined at recombinant P2X3 receptor expressed in Xenopus oocytes; format: functional, cell-based, Oocyte
T1 sequence (P49654 whole entry): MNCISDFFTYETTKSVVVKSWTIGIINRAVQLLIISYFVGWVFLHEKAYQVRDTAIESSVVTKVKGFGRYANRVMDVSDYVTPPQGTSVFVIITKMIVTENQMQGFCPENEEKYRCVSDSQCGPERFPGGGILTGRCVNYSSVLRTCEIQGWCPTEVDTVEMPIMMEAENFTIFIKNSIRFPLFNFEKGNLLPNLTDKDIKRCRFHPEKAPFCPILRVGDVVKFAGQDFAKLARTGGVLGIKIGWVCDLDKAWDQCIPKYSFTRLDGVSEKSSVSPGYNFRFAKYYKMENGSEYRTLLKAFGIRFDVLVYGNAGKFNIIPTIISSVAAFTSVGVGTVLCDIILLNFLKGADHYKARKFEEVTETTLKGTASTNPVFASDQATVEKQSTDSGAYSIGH

P2X purinoceptor 2 = molecular target: T2, P2X purinoceptor 2 (Rattus norvegicus, UniProt P49653); assay: Inhibition of inward ion current elicited by ATP at P2X2 receptor expressed in Xenopus oocytes; format: functional, cell-based, Oocyte
T2 sequence (P49653 whole entry): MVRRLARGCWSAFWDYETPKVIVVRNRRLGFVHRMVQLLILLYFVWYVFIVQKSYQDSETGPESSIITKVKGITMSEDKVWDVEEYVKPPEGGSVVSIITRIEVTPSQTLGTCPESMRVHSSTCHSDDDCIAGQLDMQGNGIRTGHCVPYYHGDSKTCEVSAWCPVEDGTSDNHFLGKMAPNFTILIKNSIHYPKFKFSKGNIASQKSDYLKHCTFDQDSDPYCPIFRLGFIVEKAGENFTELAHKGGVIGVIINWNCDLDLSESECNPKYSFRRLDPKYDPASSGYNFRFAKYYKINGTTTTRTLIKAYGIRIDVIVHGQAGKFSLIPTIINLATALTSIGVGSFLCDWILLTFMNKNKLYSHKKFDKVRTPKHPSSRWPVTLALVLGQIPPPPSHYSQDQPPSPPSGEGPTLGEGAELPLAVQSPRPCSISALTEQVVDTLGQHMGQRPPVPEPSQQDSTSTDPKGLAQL

P2Y purinoceptor 1 = P2Y purinoceptor 1 (Meleagris gallopavo, UniProt P49652); assay: Inhibition of 10 nM 2-MeS-ADP-stimulated phospholipase C in turkey erythrocyte membranes using [3H]inositol; format: functional, cell membranes
Summary of the method: (§1)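 Turkey erythrocytes labelled 18-24 h at 37 °C with 2-[³H]myo-inositol in inositol-free DMEM, then lysed hypotonically (5 mM sodium phosphate pH 7.4, 5 mM MgCl₂, 1 mM EGTA) to make ghosts. Ghosts were incubated 5 min at 30 °C in pH 7.0 Hepes/KCl buffer with 1 µM GTPγS and 10 nM 2-MeSADP. Total [³H]inositol phosphates were measured by anion-exchange chromatography; 3-8 independent determinations.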

P2X purinoceptor 1 = molecular target: T3, P2X purinoceptor 1 (Rattus norvegicus, UniProt P47824); assay: Inhibition of inward ion current elicited by ATP at P2X1 receptor expressed in Xenopus oocytes; format: functional, cell-based, Oocyte
T3 sequence (P47824 whole entry): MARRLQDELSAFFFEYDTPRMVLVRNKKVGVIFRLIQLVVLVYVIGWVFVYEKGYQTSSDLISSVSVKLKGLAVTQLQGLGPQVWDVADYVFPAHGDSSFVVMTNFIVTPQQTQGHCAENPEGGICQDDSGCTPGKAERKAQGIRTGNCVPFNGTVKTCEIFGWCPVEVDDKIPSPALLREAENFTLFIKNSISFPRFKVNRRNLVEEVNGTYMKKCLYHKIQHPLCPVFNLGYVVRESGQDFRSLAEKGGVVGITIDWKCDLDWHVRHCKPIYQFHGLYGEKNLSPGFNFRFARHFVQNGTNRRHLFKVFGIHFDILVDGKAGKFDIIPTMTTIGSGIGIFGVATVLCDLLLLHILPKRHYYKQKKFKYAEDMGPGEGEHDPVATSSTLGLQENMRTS

[1] = molecular target: T4, P2X purinoceptor 7 (Homo sapiens) (UniProt Q99572); assay: Percent inhibition of ATP-induced K+ efflux (ethidium influx) in suspended HEK293 cells expressing human P2X7 receptor; format: functional, cell-based; settings: concentration not given here
T4 sequence (whole entry): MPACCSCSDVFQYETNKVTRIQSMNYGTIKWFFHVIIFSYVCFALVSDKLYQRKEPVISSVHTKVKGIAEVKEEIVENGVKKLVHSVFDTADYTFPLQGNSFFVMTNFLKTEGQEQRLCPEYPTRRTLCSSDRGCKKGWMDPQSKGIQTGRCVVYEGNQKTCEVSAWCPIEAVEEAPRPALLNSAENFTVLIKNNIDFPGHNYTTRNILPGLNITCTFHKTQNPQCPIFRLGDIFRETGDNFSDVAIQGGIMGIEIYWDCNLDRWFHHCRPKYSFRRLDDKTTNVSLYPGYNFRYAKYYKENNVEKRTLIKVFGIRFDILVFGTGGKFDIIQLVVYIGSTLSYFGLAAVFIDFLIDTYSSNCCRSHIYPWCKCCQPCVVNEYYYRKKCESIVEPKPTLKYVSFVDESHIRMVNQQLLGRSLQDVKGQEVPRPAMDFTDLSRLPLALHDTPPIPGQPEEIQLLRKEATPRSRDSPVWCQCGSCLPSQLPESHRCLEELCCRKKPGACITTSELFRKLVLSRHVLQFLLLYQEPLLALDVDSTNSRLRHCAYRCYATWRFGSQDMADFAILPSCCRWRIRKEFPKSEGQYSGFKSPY
Summary of the method: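 Trypsinised HEK293 cells stably expressing human P2X7 were suspended in divalent cation-free saline in a stirred cuvette at 37 °C with 20 µM ethidium bromide. Cells were treated with 30 µM compound, then 300 µM ATP.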

[2] = molecular target: T5, P2X purinoceptor 2 (Rattus norvegicus) (UniProt P49653); assay: Inhibition of inward ion current elicited by ATP at P2X2 receptor expressed in Xenopus oocytes; IA means inactive; format: functional, cell-based; settings: Oocyte
T5 sequence (whole entry): T2 sequence (P49653 whole entry)

[3] = molecular target: P2Y purinoceptor 1 (Meleagris gallopavo) (UniProt P49652); assay: Inhibition of 10 nM 2-MeS-ADP-stimulated phospholipase C in turkey erythrocyte membranes using [3H]inositol; IA means inactive; format: functional, cell membranes; summary of the method: as §1
[4] = molecular target: T4, P2X purinoceptor 7 (Homo sapiens); assay: Percent inhibition of ATP-induced K+ efflux (with cations) in adherent HEK293 cells expressing human P2X7 receptor; format: functional, cell-based; settings: concentration not given here
Summary of the method: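 Adherent HEK293 cells stably expressing human P2X7, grown to 90% confluence, in saline with 1 mM MgCl₂ and 1.5 mM CaCl₂ (pH 7.5). Pretreated with 30 µM compound, then 3 mM ATP for 10 min at 37 °C. Cell K⁺ was extracted in 10% HNO₃ for 2 h and read by atomic absorbance relative to untreated cells. n=3, each in duplicate.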

[5] = molecular target: T4, P2X purinoceptor 7 (Homo sapiens); assay: Percentage inhibition of ATP-induced K+ efflux (cation free) in adherent HEK293 cells expressing human P2X7 receptor; format: functional, cell-based; settings: concentration not given here
Summary of the method: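 Adherent HEK293 cells stably expressing human P2X7, in divalent cation-free saline (no added MgCl₂ or CaCl₂; pH 7.5). Pretreated with 30 µM compound, then 3 mM ATP for 10 min at 37 °C. Residual cell K⁺ was extracted in 10% HNO₃ for 2 h and measured by atomic absorbance against untreated cells. n=3, each in duplicate.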

[6] = molecular target: T6, P2X purinoceptor 1 (Rattus norvegicus) (UniProt P47824); assay: Inhibition of inward ion current elicited by ATP at P2X1 receptor expressed in Xenopus oocytes; IA means inactive; format: functional, cell-based; settings: Oocyte
T6 sequence (whole entry): T3 sequence (P47824 whole entry)

[7] = molecular target: T6, P2X purinoceptor 1 (Rattus norvegicus); assay: Inhibition of inward ion current elicited by ATP at P2X1 receptor expressed in Xenopus oocytes at 10 uM; format: functional, cell-based; settings: Oocyte
[8] = molecular target: T7, P2X purinoceptor 3 (Rattus norvegicus) (UniProt P49654); assay: Inhibition of inward ion current elicited by ATP at recombinant P2X3 receptor expressed in Xenopus oocytes at 10 uM; format: functional, cell-based; settings: Oocyte
T7 sequence (whole entry): T1 sequence (P49654 whole entry)

[9] = molecular target: T7, P2X purinoceptor 3 (Rattus norvegicus); assay: Inhibition of inward ion current elicited by ATP at P2X3 receptor expressed in Xenopus oocytes; IA means inactive; format: functional, cell-based; settings: Oocyte

P2Y purinoceptor 1, sequence (P49652 whole entry): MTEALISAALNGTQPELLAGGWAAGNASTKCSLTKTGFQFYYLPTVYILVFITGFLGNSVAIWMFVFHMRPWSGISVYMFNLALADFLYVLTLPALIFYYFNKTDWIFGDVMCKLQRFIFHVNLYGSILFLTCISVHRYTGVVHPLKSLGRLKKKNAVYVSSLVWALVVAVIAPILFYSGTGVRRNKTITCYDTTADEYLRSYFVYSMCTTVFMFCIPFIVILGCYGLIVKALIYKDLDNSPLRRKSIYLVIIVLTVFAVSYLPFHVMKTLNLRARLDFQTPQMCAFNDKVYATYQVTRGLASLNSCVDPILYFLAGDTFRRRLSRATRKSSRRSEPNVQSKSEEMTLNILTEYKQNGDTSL
P2Y purinoceptor 1 (Meleagris gallopavo), sequence (P49652 whole entry): as above

IC50 (P2Y purinoceptor 1) | inhibition [1] | Inhibition activity [3] | inhibition [4] | inhibition [5] | Structure (SMILES) | further results
– | 17% | inactive | -1% | -5% | Cc1nc(/N=N/c2cc(S(=O)(=O)O)ccc2S(=O)(=O)O)c2c(c1O)COP(=O)(O)OC2 | IA [2]: inactive
100 µM | 15% | – | -1% | -7% | Cc1nc(/N=N/c2cc(S(=O)(=O)O)ccc2S(=O)(=O)O)c(COP(=O)(O)O)c(COP(=O)(O)O)c1O | inhibition [7]: 27%
– | – | inactive | – | – | Cc1ncc(COP(=O)(O)O)c(COP(=O)(O)O)c1O | IA [6]: inactive
– | 40% | – | -5% | -8% | Cc1nc(/N=N/c2cc(S(=O)(=O)O)ccc2Cl)c(CP(=O)(O)O)c(C=O)c1O | –
– | – | inactive | – | – | Cc1ncc2c(c1O)COP(=O)(O)OC2 | IA [2]: inactive; IA [9]: inactive

Continued, compound first:

Structure (SMILES) | IC50 (P2Y purinoceptor 1) | inhibition [1] | Inhibition activity [3] | inhibition [4] | inhibition [5] | further results
Cc1nc(/N=N/c2ccc(C(=O)O)cc2)c(CCP(=O)(O)O)c(C=O)c1O | 100 µM | – | – | – | – | IC50 (P2X purinoceptor 3): 0.145 µM; IC50 (P2X purinoceptor 2): 2.4 µM; IC50 (P2X purinoceptor 1): 0.02 µM
Cc1nc(/N=N/c2cc(S(=O)(=O)O)ccc2S(=O)(=O)O)c(CP(=O)(O)O)c(C=O)c1O | 46 µM | 100% | – | 51% | 28% | IC50 (P2X purinoceptor 3): 0.34 µM; IC50 (P2X purinoceptor 2): 1.1 µM; IC50 (P2X purinoceptor 1): 0.012 µM
Cc1nc(/N=N/c2ccccc2)c2c(c1O)COP(=O)(O)OC2 | – | – | inactive | – | – | IA [6]: inactive
Cc1nc(/N=N/c2cc(S(=O)(=O)O)ccc2Cl)c2c(c1O)COP(=O)(O)OC2 | – | – | – | – | – | inhibition [7]: 43%
CC(=O)Oc1c(C)nc(/N=N/c2cc(S(=O)(=O)O)ccc2S(=O)(=O)O)c2c1COP(=O)(O)OC2 | – | – | – | – | – | IA [6]: inactive
Cc1nc(/N=N/c2cc(S(=O)(=O)O)ccc2Cl)c(COP(=O)(O)O)c(COP(=O)(O)O)c1O | 100 µM | 12% | – | -1% | -5% | inhibition [8]: 30%; inhibition [7]: 78%

Source: ChEMBL document CHEMBL1134335, “Structure-activity relationships of pyridoxal phosphate derivatives as potent and selective antagonists of P2X1 receptors” (J Med Chem, 2001)
